Screening data (PubChem)
SENP7 inh: blocks the human protease SENP7; recombinant SENP7, Z-RLRGG-aminoluciferin luminescence, 40 min; inhibition, % at 5 µM; hit rate 1.5% among 330,000; AID 434973;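 active means inhibition above about 50% at the single test dose, limit read from the data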;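 further: plate controls were DMSO with enzyme for no effect and no enzyme buffer wells for full effect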
SENP8 block-1: inhibitors of human SENP8 protease; Q96LD8; recombinant SENP8, Nedd8 substrate fluorescence; inhibition, % at 20 µM; hit rate 0.64% among 360,000; in the data active means inhibition mostly above about 40%, no sharp cut-off; inactive means mostly below about 27%
Target sequence (Q96LD8 whole entry, looked up): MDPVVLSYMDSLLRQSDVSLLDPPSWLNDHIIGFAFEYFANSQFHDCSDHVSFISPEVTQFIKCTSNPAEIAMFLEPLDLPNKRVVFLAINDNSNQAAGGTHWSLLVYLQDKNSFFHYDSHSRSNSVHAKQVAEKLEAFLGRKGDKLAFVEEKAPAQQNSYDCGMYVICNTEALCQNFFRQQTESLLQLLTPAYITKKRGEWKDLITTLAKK
SENP6 block: SENP6 protease inhibition; hit rate 1.8% among 330,000; inhibition, % at 10 µM; Recombinant SENP6 catalytic domain, aminoluciferin luminescence; AID 2599;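 active means inhibition above about 50% at the single tested dose, limit read from the data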;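 further: plate controls were DMSO wells with enzyme for no effect and DMSO wells lacking enzyme for full effect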
SENP8 block-2: SENP8 protease inhibition | purified SENP8, Z-RLRGG-aminoluciferin cleavage, luminescence | inhibition, % at 10 µM | hit rate 1.2% among 330,000; in the data active means inhibition above about 50%
SENP1 FRET inh: SENP1 (human) catalytic domain inhibition. Q9P0U3. recombinant SENP1 catalytic domain, CyPet-SUMO1-YPet FRET cleavage. inhibition, % at 10 µM. hit rate 0.21% among 360,000. AID 624204;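 active means inhibition at least 30% at 10 µM, raw YFP signal under a set limit, fluorescence ratio 0.5 to 1.5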;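 further: 0% = enzyme with DMSO and 100% = no enzyme wells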
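Assay system: hSENP1 catalytic domain, recombinant. Amount: SENP1 enzyme, 20 pM final. Schedule: 50 min reaction, RT, dark. Technique: FRET, CFP and YFP emission. Control set: no-enzyme wells low, DMSO-plus-enzyme wells high control.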
SENP8 confirm: human SENP8 inhibition, confirmed. shares compounds with SENP7 inh. inhibition, % at 12.5 µM. Recombinant SENP8, Z-RLRGG-aminoluciferin luminescence, 60 min. hit rate 40% among 6,200;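 active means mean inhibition across replicates above about 50%, limit read from the data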
SENP6 confirm: human SENP6 inhibition, confirmed; shares compounds with SENP7 inh; recombinant SENP6, Z-RLRGG-aminoluciferin luminescence; inhibition, % at 12.5 µM; hit rate 58% among 6,200; AID 488915
SENP7 conf: confirmation of human SENP7 protease inhibitors; shares compounds with SENP7 inh; hit rate 69% among 6,200; recombinant SENP7, Z-RLRGG-aminoluciferin luminescence, 40 min; AID 488917; inhibition, % at 12.5 µM
Casp3 SENP sel: inhibits human caspase-3 in SENP selectivity test | shares compounds with SENP7 inh | inhibition, % at 12.5 µM | AID 488918 | purified caspase-3, Z-DEVD-aminoluciferin luminescence, 60 min | hit rate 60% among 6,200;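 active means mean inhibition above about 50%, limit read from the data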;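 further: plate controls were enzyme with DMSO for no effect and wells without caspase-3 for full effect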
Target sequence (P42574 28-227 limits assumed): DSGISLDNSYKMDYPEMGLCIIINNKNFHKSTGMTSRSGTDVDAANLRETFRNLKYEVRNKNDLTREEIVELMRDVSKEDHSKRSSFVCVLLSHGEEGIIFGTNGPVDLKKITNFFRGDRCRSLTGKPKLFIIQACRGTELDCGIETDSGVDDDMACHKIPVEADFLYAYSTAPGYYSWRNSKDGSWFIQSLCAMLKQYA
Luc interf: luminescence interference (SENP counter-screen); shares compounds with SENP7 inh; hit rate 39% among 6,200; inhibition, % at 12.5 µM; Pre-incubated SENP8/Z-RLRGG-aminoluciferin, luciferase luminescence interference; AID 488919;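 active means mean inhibition above about 50% when retested at one dose, limit read from the data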;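 further: plate controls were DMSO wells with completed reaction for no effect and substrate without enzyme for full effect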
* marks the source's active call; other numbers are inactive results; . = not tested or not shown. Rows were chosen to be rich in hits. Some 2.5% of all compounds tested hit in one or more screens of this group.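 How the source made its calls, unless noted: active means mean inhibition above about 50% in the one-dose retest (limit read from the data); inactive means the rest.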

SMILES	SENP7 inh	SENP8 block-1	SENP6 block	SENP8 block-2	SENP1 FRET inh	SENP8 confirm	SENP6 confirm	SENP7 conf	Casp3 SENP sel	Luc interf
C(#CC1CCCCC1)c1ccc2c(c1)COc1c3ccccc3nn1-2	19	-2	37	16	0	.	.	.	.	.
Cc1ccc(/C=N/Nc2cccc(C(=O)O)c2)s1	97*	-39	95*	96*	-35	99*	100*	103*	92*	98*
C=CCSc1nnc(CC(OC)OC)n1-c1ccccc1	-7	6	0	-2	1	.	.	.	.	.
COc1ccc(-c2ccc(C(=O)Nc3ccc(C(C)C)cc3)c3occc23)c(C)c1	.	1	.	.	0	.	.	.	.	.
CCCNS(=O)(=O)c1ccc(NC(=O)c2ccccn2)cc1	57*	16	69*	41	1	36	35	79*	76*	58*
O=C(/C=C/c1cccc(O)c1)c1ccc(N2CCOCC2)cc1	74*	-18	78*	35	-3	-34	-23	-16	1	51*
Cc1cc(C)nc(Nc2nc3ccccc3s2)n1	42	-22	-21	-27	0	.	.	.	.	.
O=C(/C=C/c1ccccc1)c1ccc2c(c1)OCCCCO2	68*	23	88*	40	-2	72*	59*	23	15	76*
COC(=O)c1oc2ccc(Cl)cc2c1N	46	-307	53*	24	1	35	32	69*	58*	32
Cc1ccc(NC(=O)CS(=O)CC(=O)Nc2cnc3ccccc3c2)cc1Cl (centres undefined)	1	11	6	1	1	.	.	.	.	.
Cc1ccc(/C=C/c2nnc(-c3ccc(C)cc3)o2)cc1	7	-284	31	7	0	.	.	.	.	.
COc1ccc(NC(=O)c2ccc3c(c2)OCCO3)cc1OC	19	11	33	8	1	.	.	.	.	.
Oc1ccc(/C=N/Nc2ncc(Br)cn2)c(O)c1	72*	9	86*	58*	1	73*	73*	90*	70*	75*
COC(=O)[C@@]12C[C@@H](CC(=O)N3CCCCC3)C(=O)N(Cc3ccccc3)C1=CCC(C)(C)C2	.	15	.	.	0	.	.	.	.	.
CC(C)c1ccc(/C=N/Nc2ccc(C(=O)O)cc2)cc1	101*	-101	98*	97*	-4	99*	100*	103*	97*	99*
Cc1cccc(/N=C/c2sc3ccccc3c2O)n1	90*	-359	80*	62*	-38	44	44	15	15	12
COc1ccc(N=CC2=C(O)c3ccccc3C2=O)c(OC)c1	99*	50*	90*	95*	6	53*	96*	102*	88*	3
Oc1ccc(Cl)cc1-c1cc(-c2ccccc2Cl)[nH]n1	20	26	29	-17	-2	.	.	.	.	.
COc1ccccc1N(CC(=O)Nc1cc(C)on1)S(=O)(=O)c1cccc(C(F)(F)F)c1	7	4	-2	7	0	.	.	.	.	.
O=C(/C=C/c1ccc([N+](=O)[O-])cc1)c1cccs1	-7	20	-11	-7	3	.	.	.	.	.
CN(C)S(=O)(=O)c1cccc(NC(=O)c2ccc(-n3cncn3)c([N+](=O)[O-])c2)c1	3	2	5	-1	2	.	.	.	.	.
CC(Nc1ccccc1)c1cc(Cl)ccc1O (centres undefined)	1	25	-5	-4	1	.	.	.	.	.
COc1ccc(C(O)c2nccn2C)cc1 (centres undefined)	-7	8	-18	-9	1	.	.	.	.	.
O=C(Sc1n[nH]c(=O)[nH]c1=O)c1ccccc1	.	14	.	.	1	.	.	.	.	.
CCN(CC)CCOC(=O)c1ccc(NC(=O)/C=C/c2cccs2)cc1	0	-65	0	-3	-1	.	.	.	.	.
SMILES	SENP7 inh	SENP8 block-1	SENP6 block	SENP8 block-2	SENP1 FRET inh	SENP8 confirm	SENP6 confirm	SENP7 conf	Casp3 SENP sel	Luc interf
CCN1CCN(C2=C(NS(=O)(=O)c3ccc(NC(C)=O)cc3)C(=O)c3ccccc3C2=O)CC1	26	63*	52*	28	-3	8	31	10	4	-3
Fc1ccc(-n2nnc(-c3cnc4ccccc4c3)n2)cc1	96*	12	93*	80*	-2	65*	67*	26	61*	33
COCCN(C(=O)CCC(=O)Nc1ccccn1)C(C(=O)NC(C)C)c1ccc(C)cc1 (centres undefined)	-5	2	-6	0	2	.	.	.	.	.
CCS(=O)(=O)c1nc(S(=O)(=O)c2ccc(C)cc2)c(N2CCCCCC2)s1	.	14	.	.	4	.	.	.	.	.
Cc1cc(C(=O)COC(=O)C2=COCCO2)c(C)n1-c1ccccc1	85*	26	85*	83*	-3	83*	83*	96*	88*	78*
O=C(CSc1ccc(-c2ccncc2)nn1)N1CCCCC1	6	11	-6	-5	1	.	.	.	.	.
CCOC(=O)CNC(=O)CSc1ncnc2c1cnn2-c1ccc(OC)cc1	35	3	70*	68*	0	10	47	32	75*	12
O=C(Nc1ccccn1)c1onc2c1CCCC2	94*	10	87*	84*	1	9	90*	100*	95*	83*
O=C(Nc1ccc2c(c1)CCC2)c1ccccc1F	80*	33	92*	70*	0	11	86*	99*	85*	85*
COc1ccc(/C=N/N2C(=O)c3ccccc3C2=O)cc1	87*	7	88*	79*	0	3	74*	70*	85*	25
C#CCN1C(=O)S/C(=C\c2ccc(-c3ccc(Cl)c(C(=O)O)c3)o2)C1=O	21	-167	70*	49	-28	74*	74*	82*	32	40
COc1cccc(C2=NC(C)(C)NC(c3ccccc3O)C2)c1 (centres undefined)	5	-47	19	-3	-9	.	.	.	.	.
Cc1cccn2cc(-c3ccc(Cl)cc3)nc12	91*	-290	95*	89*	-1	95*	96*	101*	92*	54*
COc1ccc(-c2cc3nc4n(c(=O)c3s2)CCCCC4)cc1	18	-403	46	30	0	.	.	.	.	.
O=C(O)c1ccc(/C=C/c2ccc3cccc(O)c3n2)cc1	98*	-110	95*	95*	1	98*	99*	102*	97*	78*
